The record followed here is ChEMBL document CHEMBL1147524, “Modified norcantharidins; synthesis, protein phosphatases 1 and 2A inhibition, and anticancer activity” (Bioorg Med Chem Lett, 2004).

One test relates to HT-29. Description: 50% growth inhibition of HT-29 (human colorectal carcinoma) cell line compared with untreated control cells. The format is functional. In outline:
(§1)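 MTT assay in cells in logarithmic growth, plated in triplicate at 2,500–3,500 cells/well and grown 24 h before test agent was added (day 0). Cultures at 37 °C, 5% CO₂, in media with 10% foetal bovine serum, penicillin, streptomycin and glutamine. Agents were dissolved in DMSO as 5 mM stocks. Absorbance was read at 540 nm. GI50 was taken from the optical density difference between day 0 and the end of drug exposure.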

A further test has as its system G-401. Description: 50% growth inhibition of G401 (human kidney carcinoma) cell line compared with untreated control cells. The format is functional. Put shortly:
as §1

For the next test, the system named is NCI-H460. The test can be described thus: 50% growth inhibition of H460 (human lung carcinoma) cell line compared with untreated control cells. The format is functional. Put shortly: as §1
A further test has as its system L1210. The test can be described thus: 50% growth inhibition of L1210 (murine leukemia) cell line compared with untreated control cells. The format is functional. The conditions noted are these: Mus musculus. In outline:
as §1

Test [1] can be described thus: Inhibitory activity against protein phosphatase 2A from human red blood cells. Put shortly:
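Purified PP2A (0.3 mU/well) was preincubated 10 min with inhibitor in 50 mM Tris–HCl, pH 7.0, with CaCl₂. The reaction was started with hexapeptide substrate […] (200 μM), run 60 min at room temperature, and stopped with malachite green. A650 was read after 10 min. IC50 came from dose–response curves as the mean of three independent replicates.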

The next test deals with A2780. Description: 50% growth inhibition of A2780 (Human ovarian carcinoma) cell line compared with untreated control cells. The format is functional. Put shortly:
as §1

For `COC(=O)C1C(C(=O)Nc2ccc(Cl)cc2)[C@H]2CC[C@@H]1O2` (stereo not given in full), the GI50 (usually the concentration giving 50% growth inhibition) in the test with HT-29 was greater than 100 µM; in the test with G-401 it was greater than 100 µM; in the test on NCI-H460, greater than 100 µM; in the test on L1210 it was greater than 100 µM; in the test on A2780, 98 µM. In addition, in test [1], the IC50 (usually the concentration needed to halve the response being measured) was greater than 100 µM.
In the case of `COC(=O)c1cccc(NC(=O)C2C(C(=O)O)[C@@H]3C=C[C@H]2O3)c1` (stereo not given in full), the GI50 in the test on HT-29 was greater than 100 µM; in the test on G-401, greater than 100 µM; in the test with NCI-H460, greater than 100 µM; in the test with L1210, greater than 100 µM; with A2780 it was 97 µM. The same compound registered an IC50 in test [1] of 12 µM.
Take `O=C(O)c1cccc(NC(=O)C2C(C(=O)O)[C@@H]3C=C[C@H]2O3)c1` (stereo not given in full): the GI50 is greater than 100 µM with HT-29; greater than 100 µM in the test with G-401; greater than 100 µM in the test on NCI-H460; greater than 100 µM with L1210; 82 µM in the test on A2780. In test [1], this compound gave an IC50 of 7 µM.
In the case of `N#CC[C@]12C=C[C@H](O1)[C@@H]1C(=O)OC(=O)C12` (stereo not given in full), the GI50 in the test with HT-29 is greater than 100 µM; in the test on G-401 it was greater than 100 µM; in the test with NCI-H460, greater than 100 µM; with L1210, greater than 100 µM; in the test with A2780, 85 µM. Further, the IC50 in test [1] is greater than 100 µM.
Turning to `COC(=O)c1cccc(NC(=O)C2C(C(=O)O)[C@@H]3CC[C@H]2O3)c1` (stereo not given in full), the GI50 was greater than 100 µM in the test with HT-29; greater than 100 µM in the test on G-401; greater than 100 µM with NCI-H460; greater than 100 µM in the test on L1210; 90 µM in the test on A2780. In addition, the IC50 in test [1] was 7.7 µM.
On to `CCOC(=O)c1ccc(NC(=O)C2C(C(=O)O)[C@@H]3C=C[C@H]2O3)cc1` (stereo not given in full), for which the GI50 in the test with HT-29 was greater than 100 µM; in the test with G-401, greater than 100 µM; in the test on NCI-H460 it was greater than 100 µM; in the test with L1210, greater than 100 µM; in the test with A2780 it was 83 µM. Moreover, the IC50 in test [1] stood at 21 µM.
Take `CC(=O)NC[C@@]12C=C[C@@H](O1)C1C(=O)OC(=O)[C@H]12` (stereo not given in full): the GI50 is greater than 100 µM in the test with HT-29; greater than 100 µM in the test on G-401; greater than 100 µM in the test with NCI-H460; greater than 100 µM in the test with L1210; 98 µM in the test on A2780. Moreover, the IC50 in test [1] was greater than 100 µM.
On to `CN(C)C(=O)C1C(C(=O)O)[C@@H]2C=C[C@H]1O2.CNC` (stereo not given in full), for which the GI50 is 49 µM with HT-29; 25 µM in the test with G-401; 41 µM in the test with NCI-H460; 48 µM in the test with L1210; 40 µM with A2780. This compound also yielded an IC50 in test [1] of 3.2 µM.
Take `CC(=O)NC[C@@]12CC[C@@H](O1)C1C(=O)OC(=O)[C@H]12` (stereo not given in full): the GI50 was greater than 100 µM in the test on HT-29; greater than 100 µM with G-401; greater than 100 µM with NCI-H460; greater than 100 µM in the test with L1210; 95 µM in the test with A2780. The same compound had an IC50 in test [1] greater than 100 µM.
Take `CN.CNC(=O)C1C(C(=O)O)[C@@H]2C=C[C@H]1O2` (stereo not given in full): the GI50 with HT-29 is 89 µM; with G-401 it was greater than 100 µM; with NCI-H460, greater than 100 µM; with L1210 it was greater than 100 µM; with A2780, 88 µM. In test [1], this compound gave an IC50 greater than 100 µM.
As for `CCOC(=O)c1ccc(NC(=O)C2C(C(=O)O)[C@@H]3CC[C@H]2O3)cc1` (stereo not given in full), the GI50 in the test on HT-29 was greater than 100 µM; with G-401, greater than 100 µM; in the test with NCI-H460 it was greater than 100 µM; in the test on L1210 it was greater than 100 µM; in the test on A2780, 80 µM. Moreover, the IC50 in test [1] was 9.2 µM.
Consider `O=C(OC[C@H]1C[C@@H]2O[C@H]1[C@H]1C(=O)OC(=O)[C@H]12)c1ccccc1`, for which the GI50 came out at 57 µM with HT-29; 53 µM in the test with G-401; 43 µM in the test on NCI-H460; 49 µM with L1210; 30 µM in the test with A2780. Besides, in test [1], half-maximal inhibition (IC50) was put at 13 µM.
Take `O=C1OC(=O)C2C1[C@@H]1CC[C@H]2O1` (stereo not given in full): the GI50 worked out at 33 µM with HT-29; 35 µM in the test with G-401; 50 µM with NCI-H460; 13 µM in the test on L1210; 39 µM with A2780. Moreover, it took 0.96 µM to reach half-maximal inhibition in test [1] (IC50).
In the case of `O=C(O)C1C(C(=O)OCc2ccccc2)[C@H]2CC[C@@H]1O2` (single isomer, unassigned), the GI50 in the test with HT-29 was greater than 100 µM; in the test on G-401, greater than 100 µM; with NCI-H460, greater than 100 µM; in the test on L1210 it was greater than 100 µM; with A2780, 81 µM. Moreover, the IC50 in test [1] was greater than 100 µM.
For the compound `C[C@@]12C(=O)OC(=O)[C@]1(C)[C@H]1CC[C@@H]2O1` [CANTHARIDIN], the GI50 with HT-29 came out at 6.4 µM; in the test on G-401, 3.5 µM; in the test on NCI-H460, 4.3 µM; with L1210, 15 µM; in the test on A2780, 10 µM. For the same compound, in test [1], the midpoint of inhibition, the IC50, lay at 0.6 µM.
